Laboratory results from ChEMBL document CHEMBL4373666, “Piperidine carbamate peptidomimetic inhibitors of the serine proteases HGFA, matriptase and hepsin” (Medchemcomm, 2019).

What was measured:
[1] = target: T1, Suppressor of tumorigenicity 14 protein (Homo sapiens, UniProt Q9Y5Y6); assay: Inhibition of recombinant human N-terminal met-His6-tagged matriptase catalytic domain (Gly596 to Val855 residues) expressed in Escherichia coli using Boc-QAR-AMC as substrate preincubated for 30 mins followed by substrate addition by fluorescence based assay
T1 sequence (Q9Y5Y6 whole entry): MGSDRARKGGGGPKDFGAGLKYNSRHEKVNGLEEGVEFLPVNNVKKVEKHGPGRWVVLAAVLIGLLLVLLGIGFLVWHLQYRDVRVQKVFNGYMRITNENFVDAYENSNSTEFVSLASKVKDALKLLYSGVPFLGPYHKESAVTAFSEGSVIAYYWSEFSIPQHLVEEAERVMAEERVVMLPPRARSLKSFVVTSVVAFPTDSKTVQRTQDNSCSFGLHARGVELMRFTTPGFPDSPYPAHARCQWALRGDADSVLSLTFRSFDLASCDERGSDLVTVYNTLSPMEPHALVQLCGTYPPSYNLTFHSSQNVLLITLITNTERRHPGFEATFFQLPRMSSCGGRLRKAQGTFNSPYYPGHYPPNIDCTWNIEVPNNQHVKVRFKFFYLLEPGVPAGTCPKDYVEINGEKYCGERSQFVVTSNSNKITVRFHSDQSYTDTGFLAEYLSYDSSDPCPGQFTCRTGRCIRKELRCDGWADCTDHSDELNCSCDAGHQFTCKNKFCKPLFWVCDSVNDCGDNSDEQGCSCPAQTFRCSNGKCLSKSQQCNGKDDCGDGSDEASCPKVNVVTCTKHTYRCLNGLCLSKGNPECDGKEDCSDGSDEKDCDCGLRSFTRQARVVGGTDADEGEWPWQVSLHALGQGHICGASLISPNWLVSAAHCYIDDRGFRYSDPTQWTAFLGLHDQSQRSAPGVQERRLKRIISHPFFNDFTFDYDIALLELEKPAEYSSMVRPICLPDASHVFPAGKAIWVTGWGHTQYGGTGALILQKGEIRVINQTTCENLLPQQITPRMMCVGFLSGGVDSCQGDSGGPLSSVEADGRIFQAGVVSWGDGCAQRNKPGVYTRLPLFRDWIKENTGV

[2] = target: Serine protease hepsin (Homo sapiens, UniProt P05981); assay: Inhibition of recombinant human C-terminal 10-His tagged hepsin (Arg45 to Leu417) expressed in mouse myeloma cells using Boc-QAR-AMC as substrate preincubated for 30 mins followed by substrate addition by fluorescence based assay
Sequence of Serine protease hepsin (P05981 1-162 limits assumed): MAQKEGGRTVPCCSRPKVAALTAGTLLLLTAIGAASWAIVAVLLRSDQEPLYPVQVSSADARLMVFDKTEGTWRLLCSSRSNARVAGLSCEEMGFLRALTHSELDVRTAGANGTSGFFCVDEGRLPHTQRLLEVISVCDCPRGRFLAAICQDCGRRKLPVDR
Sequence of Serine protease hepsin (P05981 163-417 limits assumed): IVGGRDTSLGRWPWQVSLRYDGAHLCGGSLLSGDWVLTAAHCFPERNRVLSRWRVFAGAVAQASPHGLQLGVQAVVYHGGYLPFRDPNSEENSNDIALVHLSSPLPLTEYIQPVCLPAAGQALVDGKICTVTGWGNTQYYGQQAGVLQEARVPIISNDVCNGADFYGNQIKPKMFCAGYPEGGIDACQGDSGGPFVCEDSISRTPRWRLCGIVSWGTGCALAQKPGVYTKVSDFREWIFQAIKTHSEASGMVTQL
Procedure, shortened: (§1)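 Fluorogenic kinetic protease assay: Boc-QLR-AMC substrate for HGFA, Boc-QAR-AMC for hepsin. Each inhibitor was tested at eleven concentrations, pre-incubated with the protease, and then substrate was added. Release of fluorescent product was followed kinetically over one hour, and IC50 was taken from the concentration-dependent inhibition of proteolysis.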

[3] = target: T2, Hepatocyte growth factor activator serine protease (Homo sapiens, UniProt Q04756); assay: Inhibition of recombinant HGFA serine protease domain (unknown origin) using Boc-QLR-AMC as substrate preincubated for 30 mins followed by substrate addition by fluorescence based assay; procedure, shortened: as §1
T2 sequence (Q04756 whole entry): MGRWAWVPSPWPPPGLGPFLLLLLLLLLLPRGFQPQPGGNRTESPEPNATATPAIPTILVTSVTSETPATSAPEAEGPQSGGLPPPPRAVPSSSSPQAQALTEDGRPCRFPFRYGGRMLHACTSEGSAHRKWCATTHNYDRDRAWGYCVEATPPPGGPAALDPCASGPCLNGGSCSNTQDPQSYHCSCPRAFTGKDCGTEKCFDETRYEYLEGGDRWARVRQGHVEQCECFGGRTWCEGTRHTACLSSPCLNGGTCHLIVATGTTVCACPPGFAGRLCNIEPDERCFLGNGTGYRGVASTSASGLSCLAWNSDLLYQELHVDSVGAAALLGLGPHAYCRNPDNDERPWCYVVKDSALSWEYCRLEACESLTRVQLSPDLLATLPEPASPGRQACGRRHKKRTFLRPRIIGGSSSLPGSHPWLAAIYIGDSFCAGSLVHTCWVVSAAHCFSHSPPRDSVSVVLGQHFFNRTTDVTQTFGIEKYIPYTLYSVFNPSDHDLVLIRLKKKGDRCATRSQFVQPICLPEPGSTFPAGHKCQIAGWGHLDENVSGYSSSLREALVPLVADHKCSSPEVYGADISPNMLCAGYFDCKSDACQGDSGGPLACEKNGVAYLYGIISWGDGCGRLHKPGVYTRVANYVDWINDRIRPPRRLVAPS

[4] = target: Prothrombin (Homo sapiens, UniProt P00734); assay: Inhibition of recombinant thrombin (unknown origin) using D-Phe-Pip-Arg-pNA as substrate preincubated for 30 mins followed by substrate addition by chromogenic assay
[5] = target: Coagulation factor X (Homo sapiens, UniProt P00742); assay: Inhibition of recombinant factor Xa (unknown origin) using Bz-Ile-Glu-Gly-Arg-pNA as substrate preincubated for 30 mins followed by substrate addition by chromogenic assay
Sequence of Coagulation factor X (P00742 41-179 limits assumed): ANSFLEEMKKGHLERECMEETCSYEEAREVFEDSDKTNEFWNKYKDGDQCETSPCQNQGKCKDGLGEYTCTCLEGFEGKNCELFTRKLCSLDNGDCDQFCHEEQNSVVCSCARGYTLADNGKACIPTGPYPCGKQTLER
Sequence of Coagulation factor X (P00742 235-488 limits assumed): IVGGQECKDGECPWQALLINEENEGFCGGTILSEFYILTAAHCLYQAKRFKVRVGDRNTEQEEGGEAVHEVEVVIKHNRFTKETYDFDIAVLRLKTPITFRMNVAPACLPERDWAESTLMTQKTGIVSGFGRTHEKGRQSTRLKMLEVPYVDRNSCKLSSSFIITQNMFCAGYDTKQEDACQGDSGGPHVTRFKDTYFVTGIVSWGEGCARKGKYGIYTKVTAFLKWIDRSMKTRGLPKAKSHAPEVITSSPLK

Row | SMILES | IC50 [1] [µM] | IC50 [2] [µM] | IC50 [3] [µM] | IC50 [4] [µM] | IC50 [5] [µM]
1 | N=C(N)c1cccc(C[C@H](NS(=O)(=O)c2ccc3ccccc3c2)C(=O)N2CCN(C(=O)NCc3ccc(Br)cc3)CC2)c1 | 8.4 | 0.09 | 30 |  | 
2 | CC1CN(CC2CCN(Cc3ccccc3)CC2)C(=O)N(c2cccc(C(=N)N)c2)C1 (configuration not stated) | 3.2 | 1.9 | 20 | 11.6 | 0.38
3 | CC(C)C[C@H](NC(=O)OC1(c2ccccc2)CCNCC1)C(=O)N[C@@H](CCCNC(=N)N)C(=O)c1nc2ccccc2s1 |  |  |  | > 20 | 
4 | CC(=O)N1CCC(OC(=O)N[C@@H](CC(C)C)C(=O)N[C@@H](CCCNC(=N)N)C(=O)c2nc3ccccc3s2)CC1 |  |  | > 20 |  | 
5 | CC(C)C[C@H](NC(=O)OC(c1ccccc1)C1CCNCC1)C(=O)N[C@@H](CCCNC(=N)N)C(=O)c1nc2ccccc2s1 (some centres not stated) |  |  |  | > 20 | > 20
6 | CC(C)C[C@H](NC(=O)OC1(Cc2ccccc2)CCNCC1)C(=O)N[C@@H](CCCNC(=N)N)C(=O)c1nc2ccccc2s1 | 0.03 | 0.0006 | 1.2 | > 20 | 6.5
7 | CC(C)C[C@H](NC(=O)OC1CCN(S(=O)(=O)c2ccc([N+](=O)[O-])cc2[N+](=O)[O-])CC1)C(=O)N[C@@H](CCCNC(=N)N)C(=O)c1nc2ccccc2s1 |  |  | > 20 |  | 
8 | N=C(N)NCCC[C@H](NC(=O)[C@H](CC1CCCCC1)NC(=O)OC1(c2ccccc2)CCNCC1)C(=O)c1nc2ccccc2s1 |  |  | > 20 | > 20 | 
9 | CC(=O)N[C@@H](CO)C(=O)N[C@@H](CCCCN)C(=O)N[C@@H](CC(C)C)C(=O)N[C@@H](CCCNC(=N)N)C(=O)c1nc2ccccc2s1 |  |  |  | > 20 | 
10 | CC(C)C[C@H](NC(=O)OC1CCN(S(=O)(=O)c2cccc(F)c2)CC1)C(=O)N[C@@H](CCCNC(=N)N)C(=O)c1nc2ccccc2s1 |  |  | > 20 |  | 
11 | Cc1cc(C)c(S(=O)(=O)N2CCC(OC(=O)N[C@@H](CC(C)C)C(=O)N[C@@H](CCCNC(=N)N)C(=O)c3nc4ccccc4s3)CC2)c(C)c1 | > 20 |  |  |  | 

More lines, now with the values ahead:

Row | IC50 [1] [µM] | IC50 [2] [µM] | IC50 [3] [µM] | IC50 [4] [µM] | IC50 [5] [µM] | SMILES
12 |  | 14 | 11 |  |  | CC(C)c1cc(C(C)C)c(S(=O)(=O)N[C@@H](Cc2cccc(C(=N)N)c2)C(=O)N2CCN(C(=O)C3CCNCC3)CC2)c(C(C)C)c1
13 |  |  | > 20 | > 20 | > 20 | CCS(=O)(=O)N1CCC(OC(=O)N[C@@H](CC(C)C)C(=O)N[C@@H](CCCNC(=N)N)C(=O)c2nc3ccccc3s2)CC1
14 |  |  |  | > 20 |  | CC(=O)N[C@@H](CCCCN)C(=O)N[C@@H](CCC(N)=O)C(=O)N[C@@H](CC(C)C)C(=O)N[C@@H](CCCNC(=N)N)C(=O)c1nc2ccccc2s1
15 |  |  |  | > 20 | > 20 | CC(C)C[C@H](NC(=O)OC1CCN(S(=O)(=O)c2ccccc2)CC1)C(=O)N[C@@H](CCCNC(=N)N)C(=O)c1nc2ccccc2s1
16 |  |  | > 20 |  |  | CC(=O)N1CCC(CCc2ccccc2)(OC(=O)N[C@@H](CC(C)C)C(=O)N[C@@H](CCCNC(=N)N)C(=O)c2nc3ccccc3s2)CC1
